# Source: ChEMBL document CHEMBL5724801, “EUbOPEN Chemogenomics Library - Multiplex” (2024)
# Where “and” joins values, the source holds several entries; their conditions need not be identical. Equal values may be shown once.
# Columns and labels:
# U2OS = assay: Multiplex assay against U2OS; type: toxicity, cell-based; settings: human
# Method in brief: (§1)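 Tubulin, mitochondrial-mass and membrane-permeability phenotypes are per cents of healthy-nucleus cells. Cells were gated by CellPathfinder machine learning into Hoechst high-intensity objects or normal cells, normal cells into healthy, pyknosed or fragmented nuclei, and pyknosed cells into mitotic or apoptotic. Before that, live cells stained at seeding with Hoechst33342, BioTracker Green Microtubule Cytoskeleton Dye, MitoTracker Red and Annexin V Alexa Fluor 680 were imaged on a CQ1 microscope at 37°C and 5% CO2 after compound addition.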
# Fibroblast = assay: Multiplex assay against human fibroblast; type: toxicity, cell-based; method in brief: as §1
# [1] = 24 h, 1 µM, compound concentration 1 uM
# [2] = 24 h, 10 µM, compound concentration 10 uM
# [3] = 48 h, 1 µM, compound concentration 1 uM
# [4] = 48 h, 10 µM, compound concentration 10 uM
# [5] = 12 h, 1 µM, compound concentration 1 uM
# [6] = 12 h, 10 µM, compound concentration 10 uM
compound,measurement,setting,value
CC(C)c1noc(N2CCC(COc3ccc(-c4ccc(S(C)(=O)=O)cc4)nc3)CC2)n1 [GSK-1292263],Total Cell Count,U2OS; [1],236 and 145
same,Population Apoptotic (%),U2OS; [2],92% and 66%
same,Population Fragmented Nuclei (%),U2OS; [2],25% and 15%
same,Population Healthy Nuclei (%),U2OS; [2],65% and 75%
same,Population Hoechst High Intensity Objects (%),U2OS; [2],0% and 2%
same,Population Membrane Permeable-Phenotype (%),U2OS; [2],10% and 6%
same,Population Mitochondria Different-Phenotype (%),U2OS; [2],3% and 5%
same,Population Normal (%),U2OS; [2],99% and 97%
same,Population Pyknosed Nuclei (%),U2OS; [2],9% and 8%
same,Population Tubulin-Different-Phenotype (%),U2OS; [2],3% and 2%
same,Total Cell Count,U2OS; [2],284 and 143
same,Population Apoptotic (%),U2OS; [3],77% and 90%
same,Population Fragmented Nuclei (%),U2OS; [3],23% and 15%
same,Population Healthy Nuclei (%),U2OS; [3],69% and 74%
same,Population Hoechst High Intensity Objects (%),U2OS; [3],2% and 1%
same,Population Membrane Permeable-Phenotype (%),U2OS; [3],3% and 6%
same,Population Mitochondria Different-Phenotype (%),U2OS; [3],3% and 2%
same,Population Mitotic Cells (%),U2OS; [3],22% and 10%
same,Population Normal (%),U2OS; [3],97% and 98%
same,Population Pyknosed Nuclei (%),U2OS; [3],6% and 10%
same,Population Tubulin-Different-Phenotype (%),U2OS; [3],2% and 1%
same,Total Cell Count,U2OS; [3],339 and 201
same,Population Apoptotic (%),U2OS; [4],87% and 83%
same,Population Fragmented Nuclei (%),U2OS; [4],22% and 12%
same,Population Healthy Nuclei (%),U2OS; [4],68% and 77%
same,Population Hoechst High Intensity Objects (%),U2OS; [4],4% and 1%
same,Population Membrane Permeable-Phenotype (%),U2OS; [4],6% and 5%
same,Population Mitochondria Different-Phenotype (%),U2OS; [4],2% and 4%
same,Population Mitotic Cells (%),U2OS; [4],12% and 16%
same,Population Normal (%),U2OS; [4],95% and 98%
same,Population Pyknosed Nuclei (%),U2OS; [4],9%
same,Population Tubulin-Different-Phenotype (%),U2OS; [4],2% and 4%
same,Total Cell Count,U2OS; [4],354 and 189
same,Population Apoptotic (%),Fibroblast; [5],38% and 29%
same,Population Fragmented Nuclei (%),Fibroblast; [5],14% and 18%
same,Population Healthy Nuclei (%),Fibroblast; [5],74% and 50%
same,Population Hoechst High Intensity Objects (%),Fibroblast; [5],2% and 6%
same,Population Membrane Permeable-Phenotype (%),Fibroblast; [5],0% and 4%
same,Population Mitochondria Different-Phenotype (%),Fibroblast; [5],1% and 5%
same,Population Mitotic Cells (%),Fibroblast; [5],61% and 70%
same,Population Normal (%),Fibroblast; [5],97% and 93%
same,Population Pyknosed Nuclei (%),Fibroblast; [5],11% and 31%
same,Population Tubulin-Different-Phenotype (%),Fibroblast; [5],21% and 41%
same,Total Cell Count,Fibroblast; [5],189 and 149
same,Population Apoptotic (%),Fibroblast; [6],39% and 35%
same,Population Healthy Nuclei (%),Fibroblast; [6],65% and 45%
same,Population Hoechst High Intensity Objects (%),Fibroblast; [6],3% and 2%
same,Population Membrane Permeable-Phenotype (%),Fibroblast; [6],1% and 6%
same,Population Mitochondria Different-Phenotype (%),Fibroblast; [6],5% and 10%
same,Population Mitotic Cells (%),Fibroblast; [6],60% and 64%
same,Population Normal (%),Fibroblast; [6],96% and 97%
same,Population Pyknosed Nuclei (%),Fibroblast; [6],26% and 27%
same,Population Tubulin-Different-Phenotype (%),Fibroblast; [6],39% and 61%
same,Total Cell Count,Fibroblast; [6],162 and 145
same,Population Apoptotic (%),Fibroblast; [1],50% and 44%
same,Population Fragmented Nuclei (%),Fibroblast; [1],9% and 20%
same,Population Healthy Nuclei (%),Fibroblast; [1],78% and 53%
same,Population Hoechst High Intensity Objects (%),Fibroblast; [1],3% and 7%
same,Population Membrane Permeable-Phenotype (%),Fibroblast; [1],1% and 4%
same,Population Mitochondria Different-Phenotype (%),Fibroblast; [1],0% and 2%
same,Population Mitotic Cells (%),Fibroblast; [1],50% and 55%
same,Population Normal (%),Fibroblast; [1],96% and 92%
same,Population Pyknosed Nuclei (%),Fibroblast; [1],11% and 25%
same,Population Tubulin-Different-Phenotype (%),Fibroblast; [1],17% and 41%
same,Total Cell Count,Fibroblast; [1],182 and 142
same,Population Apoptotic (%),Fibroblast; [2],52% and 46%
same,Population Fragmented Nuclei (%),Fibroblast; [2],12% and 21%
same,Population Healthy Nuclei (%),Fibroblast; [2],67% and 55%
same,Population Hoechst High Intensity Objects (%),Fibroblast; [2],2% and 3%
same,Population Membrane Permeable-Phenotype (%),Fibroblast; [2],1% and 10%
same,Population Mitochondria Different-Phenotype (%),Fibroblast; [2],5% and 10%
same,Population Mitotic Cells (%),Fibroblast; [2],47% and 53%
same,Population Normal (%),Fibroblast; [2],97% and 96%
same,Population Pyknosed Nuclei (%),Fibroblast; [2],20% and 23%
same,Population Tubulin-Different-Phenotype (%),Fibroblast; [2],50% and 56%
same,Total Cell Count,Fibroblast; [2],168 and 123
same,Population Apoptotic (%),Fibroblast; [3],66% and 54%
same,Population Fragmented Nuclei (%),Fibroblast; [3],19% and 27%
same,Population Healthy Nuclei (%),Fibroblast; [3],74% and 47%
same,Population Hoechst High Intensity Objects (%),Fibroblast; [3],3% and 8%
same,Population Membrane Permeable-Phenotype (%),Fibroblast; [3],0% and 13%
same,Population Mitochondria Different-Phenotype (%),Fibroblast; [3],1% and 4%
same,Population Mitotic Cells (%),Fibroblast; [3],33% and 45%
same,Population Normal (%),Fibroblast; [3],96% and 91%
same,Population Tubulin-Different-Phenotype (%),Fibroblast; [3],22% and 55%
same,Total Cell Count,Fibroblast; [3],193 and 156
same,Population Apoptotic (%),Fibroblast; [4],63% and 50%
same,Population Fragmented Nuclei (%),Fibroblast; [4],13% and 31%
same,Population Healthy Nuclei (%),Fibroblast; [4],65% and 51%
same,Population Hoechst High Intensity Objects (%),Fibroblast; [4],2% and 0%
same,Population Membrane Permeable-Phenotype (%),Fibroblast; [4],0% and 9%
same,Population Mitochondria Different-Phenotype (%),Fibroblast; [4],8% and 14%
same,Population Mitotic Cells (%),Fibroblast; [4],36% and 50%
same,Population Normal (%),Fibroblast; [4],97% and 100%
same,Population Pyknosed Nuclei (%),Fibroblast; [4],20% and 17%
same,Population Tubulin-Different-Phenotype (%),Fibroblast; [4],48% and 76%
same,Total Cell Count,Fibroblast; [4],164 and 125
